In assay [1] the test system is Cutibacterium acnes. Kind of assay: In vitro antimicrobial activity against Propionibacterium acnes ATCC 6919. The format is functional. An outline of the steps:
(§1)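 Anaerobe MIC by broth microdilution in Wilkins-Chalgren broth; inoculum 5 × 10^5 cfu/mL; 37 °C.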

In assay [2] the test system is Staphylococcus aureus. Nature of the assay: In vitro antimicrobial activity against Staphylococcus aureus L1 65 30% bovine serum. The format is functional. In short, it runs like this: (§2)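 Broth microdilution MIC against S. aureus L165 in Iso-Sensitest broth, 37 °C, 20–24 h.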
For assay [3], the system named is Neisseria gonorrhoeae. Nature of the assay: In vitro antimicrobial activity against Neisseria gonorrhoeae L997. The assay is classed as functional. In short, it runs like this:
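Broth microdilution MIC in GC Base broth plus 1% (v/v) IsoVitaleX; inoculum about 10^4 cfu/mL; 37 °C.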

In assay [4] the test system is Staphylococcus aureus. Nature of the assay: In viro antimicrobial activity against Staphylococcus aureus L165 10 x e+6 cfu/ml. The assay is classed as functional. In short, it runs like this: as §2
The test system of assay [5] is Escherichia coli. Nature of the assay: In vitro antimicrobial activity against Escherichia coli L47. The assay is classed as functional. In short, it runs like this:
(§3)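 Broth microdilution MIC in Oxoid Iso-Sensitest broth; inoculum about 10^4 cfu/mL; 37 °C for 20–24 h.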

The subject of assay [6] is Staphylococcus haemolyticus. Kind of assay: In vitro antimicrobial activity against Staphylococcus haemolyticus L602. The format is functional. In short, it runs like this:
as §3

Assay [7] relates to Candida albicans. Kind of assay: In vitro antimicrobial activity against Candida albicans L145. The format is functional. An outline of the steps:
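Candida: broth microdilution MIC in phosphate-buffered Yeast Nitrogen Base broth with glucose (1% w/v) and L-asparagine (0.15% w/v); inoculum about 10^4 cfu/mL; 37 °C, 20–24 h.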

Assay [8] relates to Haemophilus influenzae. Kind of assay: In vitro antimicrobial activity against Haemophilus influenza ATCC 19418. The assay is classed as functional. In short, it runs like this: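 Broth microdilution MIC in Brain Heart Infusion broth plus 1% (v/v) supplement C; inoculum about 10^4 cfu/mL; 37 °C.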
The subject of assay [9] is Enterococcus faecalis. Nature of the assay: In vitro antimicrobial activity against Enterococcus faecalis ATCC 7080. The format is functional. In short, it runs like this:
as §3

For assay [10], the system named is Staphylococcus aureus. Kind of assay: In vitro antimicrobial activity against Staphylococcus aureus L165. The format is functional. In short, it runs like this: as §3
In assay [11] the test system is Streptococcus pyogenes. Nature of the assay: In vitro antimicrobial activity against Streptococcus pyogenes L49. The format is functional. An outline of the steps:
(§4)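 Streptococci: broth microdilution MIC in Todd Hewitt broth; inoculum about 10^4 cfu/mL; 37 °C, 20–24 h.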

Assay [12] deals with Bacteroides fragilis. Nature of the assay: In vitro antimicrobial activity against Bacteroides fragilis ATCC 25285. The assay is classed as functional. In short, it runs like this:
as §1

Assay [13] deals with Streptococcus pneumoniae. Nature of the assay: In vitro antimicrobial activity against Streptococcus pneumoniae L44. The format is functional. In short, it runs like this: as §4
Assay [14] relates to Proteus vulgaris. Nature of the assay: In vitro antimicrobial activity against Proteus vulgaris ATCC881. The format is functional. In short, it runs like this: as §3
Assay [15] relates to Pseudomonas aeruginosa. Nature of the assay: In vitro antimicrobial activity against Pseudomonas aeruginosa ATCC 10145. The format is functional. In short, it runs like this: as §3
For assay [16], the system named is Staphylococcus epidermidis. Kind of assay: In vitro antimicrobial activity against Staphylococcus epidermidis ATCC 12228. The assay is classed as functional. In short, it runs like this:
as §3

The subject of assay [17] is Trichomonas vaginalis. Kind of assay: Antimicrobial activity against Trichomonas vaginalis. The format is functional. In short, it runs like this: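 Broth microdilution in Trichomonas Culture Medium Base plus 10% horse serum; about 10^5 cells/mL; 48 h at 37 °C under N2-CO2-H2; MIC read by microscopy for viable (motile) protozoa.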
Assay [18] has as its system Trichophyton benhamiae. Nature of the assay: In vitro antimicrobial activity against Trichophyton mentagrophytes L364. The format is functional, Arthroderma benhamiae. An outline of the steps: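 Broth microdilution MIC in YM broth; inoculum 1% (v/v) suspension of mycelia and conidia; 30 °C for 72 h.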
For assay [19], the system named is Staphylococcus aureus. Kind of assay: In vitro antimicrobial activity against Staphylococcus aureus L165 30% bovine serum. The format is functional. An outline of the steps: as §2

In brackets after ≈: the same amount, converted by molar mass.

In the case of `COC(=O)c1cc2cc3c(c(O)c2c(=O)o1)OC1(CC2=C(O1)C(=O)c1c(O)c(NCCNC(=O)OC(C)(C)C)cc(O)c1C2=O)CC3O` (stereo unspecified), the MIC in assay [1] was 0.016 µg/mL (≈ 0.024 µM); in assay [2], 2 µg/mL (≈ 3 µM); in [3], 0.13 µg/mL (≈ 0.195 µM); in assay [4], 0.13 µg/mL (≈ 0.195 µM); in assay [5] it was more than 128 µg/mL; in assay [6], 0.06 µg/mL (≈ 0.09 µM). Further, the MIC in assay [7] is more than 128 µg/mL; in assay [8], 1 µg/mL (≈ 1.5 µM); in assay [9], 0.13 µg/mL (≈ 0.195 µM); in [10], 0.13 µg/mL (≈ 0.195 µM); in assay [11] it was 0.13 µg/mL (≈ 0.195 µM); in [12], 0.5 µg/mL (≈ 0.75 µM). The MIC in [13] was 0.06 µg/mL (≈ 0.09 µM); in [14] it was more than 128 µg/mL; in [15], more than 128 µg/mL; in assay [16], 0.06 µg/mL (≈ 0.09 µM).
In [17], `Cc1ncc([N+](=O)[O-])n1CCO` [METRONIDAZOLE] showed an MIC of 0.25 µg/mL (≈ 1.46 µM).
On to `COC(=O)c1cc2cc3c(c(O)c2c(=O)o1)OC1(CC2=C(O1)C(=O)c1c(O)c(NCC(F)(F)F)cc(O)c1C2=O)CC3O` (stereo unspecified), for which the MIC in assay [1] is 0.008 µg/mL (≈ 0.0132 µM); in [2], 2 µg/mL (≈ 3.3 µM); in assay [3] it was 0.06 µg/mL (≈ 0.0991 µM); in assay [4], 0.03 µg/mL (≈ 0.0496 µM); in assay [5], more than 128 µg/mL; in assay [6], 0.016 µg/mL (≈ 0.0264 µM). Also, the MIC amounted to 8 µg/mL (≈ 13.2 µM) in [7]; 0.06 µg/mL (≈ 0.0991 µM) in assay [8]; 0.03 µg/mL (≈ 0.0496 µM) in assay [9]; 0.016 µg/mL (≈ 0.0264 µM) in assay [10]; 0.13 µg/mL (≈ 0.215 µM) in [11]; 0.06 µg/mL (≈ 0.0991 µM) in [12]. The MIC was 0.06 µg/mL (≈ 0.0991 µM) in [13], more than 128 µg/mL in assay [14], more than 128 µg/mL in [15] and 0.016 µg/mL (≈ 0.0264 µM) in assay [16].
On to `CCCNc1cc(O)c2c(c1O)C(=O)C1=C(CC3(CC(O)c4cc5cc(C(=O)OC)oc(=O)c5c(O)c4O3)O1)C2=O` (stereo unspecified), for which the MIC in assay [2] was 2 µg/mL (≈ 3.54 µM); in assay [3], 0.06 µg/mL (≈ 0.106 µM); in assay [4], 0.03 µg/mL (≈ 0.0531 µM); in assay [5], more than 128 µg/mL; in assay [6], 0.06 µg/mL (≈ 0.106 µM); in [7], more than 128 µg/mL. For the same compound, the MIC came out at 0.13 µg/mL (≈ 0.23 µM) in assay [8]; 0.06 µg/mL (≈ 0.106 µM) in assay [9]; 0.03 µg/mL (≈ 0.0531 µM) in assay [10]; 0.13 µg/mL (≈ 0.23 µM) in assay [11]; 0.03 µg/mL (≈ 0.0531 µM) in assay [12]; 0.03 µg/mL (≈ 0.0531 µM) in assay [13]. Further, the MIC in assay [14] was more than 128 µg/mL; in [15], more than 128 µg/mL; in assay [16], 0.016 µg/mL (≈ 0.0283 µM).
Regarding `COC(=O)c1cc2cc3c(c(O)c2c(=O)o1)OC1(CC2=C(O1)C(=O)c1c(O)c(NCC#N)cc(O)c1C2=O)CC3O` (stereo unspecified), the MIC in [1] is 0.016 µg/mL (≈ 0.0284 µM); in [2], 2 µg/mL (≈ 3.56 µM); in assay [3], 0.06 µg/mL (≈ 0.107 µM); in assay [4], 0.13 µg/mL (≈ 0.231 µM); in assay [5] it was more than 128 µg/mL; in assay [6], 0.13 µg/mL (≈ 0.231 µM). In addition, the MIC in [7] is more than 128 µg/mL; in [8] it was 0.13 µg/mL (≈ 0.231 µM); in assay [9] it was 0.13 µg/mL (≈ 0.231 µM); in assay [10], 0.13 µg/mL (≈ 0.231 µM); in assay [11], 0.13 µg/mL (≈ 0.231 µM); in assay [12], 0.5 µg/mL (≈ 0.889 µM). For the same compound, the MIC in assay [13] was 0.03 µg/mL (≈ 0.0533 µM); in [14], more than 128 µg/mL; in assay [15], more than 128 µg/mL; in assay [16], 0.13 µg/mL (≈ 0.231 µM).
Regarding `COC(=O)c1cc2cc3c(c(O)c2c(=O)o1)OC1(CC2=C(O1)C(=O)c1c(O)c(NCCN(C)C)cc(O)c1C2=O)CC3O` (stereo unspecified), the MIC in assay [1] is 0.06 µg/mL (≈ 0.101 µM); in assay [4] it was 0.13 µg/mL (≈ 0.219 µM); in assay [5] it was 16 µg/mL (≈ 26.9 µM); in assay [6], 0.5 µg/mL (≈ 0.841 µM); in assay [7], 64 µg/mL (≈ 108 µM); in assay [18] it was 128 µg/mL (≈ 215 µM). The MIC in assay [10] was 0.13 µg/mL (≈ 0.219 µM); in [12], 0.5 µg/mL (≈ 0.841 µM); in assay [13] it was 0.06 µg/mL (≈ 0.101 µM); in [14] it was 128 µg/mL (≈ 215 µM); in assay [15] it was 128 µg/mL (≈ 215 µM); in assay [19], 0.25 µg/mL (≈ 0.421 µM).

The values are drawn from ChEMBL document CHEMBL1130340, “Semisynthetic derivatives of purpuromycin as potential topical agents for vaginal infections” (1997).
